Results published in ChEMBL document CHEMBL1125801, “Fluorinated colchicinoids: antitubulin and cytotoxic properties” (J Med Chem, 1991).

How the values were obtained:
[1] = Partition coefficient (logP); format: physicochemical; details: octanol/water
[2] = Retention time of the compound; NT-Not Tested; format: ADME
[3] = system: P388; test: Cytotoxic activity against P388 mouse lymphocytic leukemia cell line; format: functional; details: read-out: ED50 (the source's name)
[4] = system: P388; test: Cytotoxic activity against P388 mouse lymphocytic leukemia cell line (doxorubicin resistant).; format: functional; details: read-out: ED50 (the source's name)
[5] = system: J774; test: Cytotoxic activity against mouse macrophage cell line J7.VBL-1; format: functional; details: read-out: ED50 (the source's name)
[6] = system: J774.2; test: Cytotoxic activity against mouse macrophage cell line J774.2; format: functional; details: read-out: ED50 (the source's name)
[7] = Retention time of the compound.; format: ADME
[8] = system: J774; test: (§1) Cytotoxic activity against mouse macrophage cell line J7.COL-100.; format: functional; details: read-out: ED50 (the source's name)
[9] = target: T1, Tubulin (Bos taurus) (UniProt Q6B856+Q862L2+Q862F3); details: at 5 µM
[10] = target: T1, Tubulin (Bos taurus); details: at 2 µM
[11] = target: T1, Tubulin (Bos taurus); details: at 5 µM; remark: listed apart in the source
[12] = target: T1, Tubulin (Bos taurus); details: at 2 µM; remark: listed apart in the source
[13] = system: J774.2; test: Cytotoxic activity against mouse macrophage cell line J774.2 after 72 hr; format: functional; details: J774.2, 72 h, read-out: ED50 (the source's name)
Method in brief: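 Mouse macrophage-like J774.2 (wild type) cells were incubated with or without drug for 72 h, before controls reached confluency, in triplicate per concentration.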

[14] = system: J774; test: as §1; format: functional; details: J774, read-out: ED50
Method in brief: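 Colchicine-resistant variant of mouse macrophage-like J774.2, kept in 100 μM colchicine. Cells were exposed with or without drug in triplicate per concentration for 72 h, ending before controls reached confluency, and then living cells were counted.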

| SMILES | logP [1] | tR [7] [min] | ITP [9] [%] | ITP [10] [%] | ITP [11] [%] | ITP [12] [%] | ITP ([9]; at 100 µM) [%] | tR [2] [min] | EC50 [3] [nM] | EC50 [4] [nM] | EC50 [5] [µM] | EC50 [6] [nM] | EC50 [8] [µM] | EC50 [13] [nM] | EC50 [14] [mM] |
| --- | --- | --- | --- | --- | --- | --- | --- | --- | --- | --- | --- | --- | --- | --- | --- |
| COc1cc2c(c(OC)c1OC)-c1ccc(=O)c(OC)cc1C(NC(C)=O)CC2 (configuration not stated) | 1 |  |  |  |  |  |  | 3.9 | 15000 | 15000 | > 50 | 5600 |  |  |  |
| COc1c(O)cc2c(c1OC)-c1ccc(SC)c(=O)cc1C(NC(C)=O)CC2 (configuration not stated) | 1.43 | 3.8 |  |  |  |  |  |  |  |  |  |  |  |  |  |
| COc1cc2c(c(OC)c1O)-c1ccc(OC)c(=O)cc1C(NC(C)=O)CC2 (configuration not stated) | 0.48 | 3 |  |  |  |  |  |  | 95 | 1220 | 62.5 | 300 | 140 |  |  |
| COc1cc2c(c(OC)c1OC)-c1ccc(OC)c(=O)cc1[C@@H](NC(C)=O)CC2 [COLCHICINE] | 0.6 | 3.9 |  |  |  |  |  |  | 12 | 470 | 17 | 60 | 200 |  |  |
| COc1cc2c(c(OC)c1OC)-c1cc/c(=N/CCF)c(O)cc1C(NC(C)=O)CC2 (configuration not stated) | 1.7 | 5.1 |  |  |  |  |  |  | 23 | 470 | 4.8 | 150 | 32 |  |  |
| COc1cc2c(c(OC)c1O)-c1ccc(OC)c(=O)cc1C(NC(=O)C(F)(F)F)CC2 (configuration not stated) | 1.67 | 3.8 | 35 | 17 | 47 | 24 |  |  | 40 | 120 | 5 | 40 | 10.5 |  |  |
| COc1cc2c(c(OC)c1OC)-c1ccc(=O)c(O)cc1C(NC(C)=O)CC2 (configuration not stated) | 1.2 |  |  |  |  |  |  |  | 1200 | 10000 | > 50 | 3100 |  |  | > 1 |
| CC/N=c1/ccc2c(cc1O)C(NC(C)=O)CCc1cc(OC)c(OC)c(OC)c1-2 (configuration not stated) | 2.34 | 7.5 |  |  |  |  |  |  | 5 | 320 | 1.9 | 10 | 15 |  |  |

Further lines, with some results ahead:

| logP [1] | tR [7] [min] | ITP [9] [%] | ITP [10] [%] | ITP [11] [%] | ITP [12] [%] | ITP ([9]; at 100 µM) [%] | SMILES | tR [2] [min] | EC50 [3] [nM] | EC50 [4] [nM] | EC50 [5] [µM] | EC50 [6] [nM] | EC50 [8] [µM] | EC50 [13] [nM] | EC50 [14] [mM] |
| --- | --- | --- | --- | --- | --- | --- | --- | --- | --- | --- | --- | --- | --- | --- | --- |
| 2.32 | 5.7 | 82 | 42 | 79 | 48 |  | COc1cc2c(c(OC)c1OC)-c1ccc(=N)c(O)cc1C(NC(=O)C(F)(F)F)CC2 (configuration not stated) |  | 13 | 60 | 1.3 | 10 | 4.5 |  |  |
| 1.36 | 10.6 | 45 | 15 | 35 | 30 |  | COc1cc2c(c(OC)c1OC)-c1cc/c(=N/CC(F)(F)F)c(O)cc1C(NC(=O)C(F)(F)F)CC2 (configuration not stated) |  | 50 | 90 | 2.9 |  | 8.8 | 200 |  |
| 1.72 | 5.4 |  |  |  |  |  | COc1cc2c(c(OC)c1OC)-c1ccc(OC)c(=O)cc1[C@@H](NC(=O)C(F)(F)F)CC2 |  | 4 | 40 | 0.8 | 10 | 14 |  |  |
| 1.82 |  |  |  |  |  | 44 | COc1cc2c(c(OC)c1OC)-c1ccc(=O)c(O)cc1C(NC(=O)C(F)(F)F)CC2 (configuration not stated) |  | 3000 | 6000 | 20 | 3000 | 4.9 |  |  |
| 0.3 | 4 |  |  |  |  |  | COc1cc2c(c(OC)c1OC)-c1ccc(=N)c(O)cc1C(NC(C)=O)CC2 (configuration not stated) |  | 13 | 400 | 15 | 20 | 70 |  |  |
| 1.45 | 7.4 |  |  |  |  |  | COc1cc2c(c(OC)c1OC)-c1cc/c(=N/CC(F)(F)F)c(O)cc1C(NC(C)=O)CC2 (configuration not stated) |  | 51 | 900 | 17 | 190 | 50 |  |  |
| 2.61 | 5.3 |  |  |  |  |  | COc1c(O)cc2c(c1OC)-c1ccc(SC)c(=O)cc1C(NC(=O)C(F)(F)F)CC2 (configuration not stated) |  |  |  |  |  |  |  |  |
| 2.08 |  |  |  |  |  | 10 | COc1cc2c(c(OC)c1OC)-c1ccc(=O)c(OC)cc1C(NC(=O)C(F)(F)F)CC2 (configuration not stated) | 5.9 | 1500 | 13000 | > 20 | 3900 |  |  |  |
